Assay [1] is filed under the species Cavia porcellus. The experiment in a line: Antispasmodic activity against isolated guinea pig ileum with metacholine as a spasmogen according to the method of Magnus. Type of assay: functional. The settings on record: read-out: ID50 (the source's name). An outline of the steps: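 Guinea pig ileum segment in a 25-mL organ bath of Tyrode solution at 37 °C, gassed with 5% CO2–95% O2, equilibrated about 30 min. Repeated standard methacholine chloride challenges (4 × 10^-6 M) confirm a consistent response. Percent inhibition of contraction is measured and ID50 is taken by linear regression.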

For assay [2], the species on record is Cavia porcellus. The experiment in a line: Potency (isolated guinea pig ileum) relative to adiphenine was determined. Type of assay: functional.
Assay [3] concerns the target Muscarinic acetylcholine receptor. The experiment in a line: Affinity for the Muscarinic acetylcholine receptor. The format is protein assay, Rattus norvegicus.
The species named for another assay is Rattus norvegicus. The experiment in a line: Potency (isolated rat ileum) relative to adiphenine was determined. Type of assay: functional.
For assay [4], the target named is Muscarinic acetylcholine receptor. The experiment in a line: pA2 value represents the affinity for the Muscarinic acetylcholine receptor and was calculated according to the Ariens and Van Rossum. The format is protein assay. The procedure, abridged:
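Terminal ileum from male Sprague-Dawley rats (250–300 g) killed by cervical dislocation, in a 10-mL bath of Tyrode solution at 35 °C gassed with 95% O2/5% CO2, equilibrated ≥30 min. Cumulative ACh 0.05–1.0 μg/mL at 3-min intervals gives the control curve. After washout and 30 min, compound is added; 10 min later ACh 1–300 μg/mL is given cumulatively. Contraction is read in mm. pA2 = pAx + log(x − 1), with x the ACh EC50 ratio, by linear regression over two or more experiments at four or more dose levels.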

Consider 17 compounds from ChEMBL document CHEMBL1123667, “Molecular modification of anticholinergics as probes for muscarinic receptors. 1. Amino esters of alpha-substituted phenylacetic acid and related analogues” (J Med Chem, 1987).

The pA2 is the negative logarithm of the molar antagonist concentration that doubles the agonist concentration needed for the same response.

`CCN(CC)CCOC(=O)C(CCCCO)c1ccccc1.Cl` (single isomer, unassigned; (+)): the IC50 in the assay listed under Cavia porcellus [1] (Cavia porcellus, Ileum) amounted to 1000 nM. Moreover, the Relative potency in the assay filed under Cavia porcellus [2] amounted to 0.74.

Take `CCN(CC)CCOC(=O)C(CC(C)C)(c1ccccc1)c1ccccc1.Cl`: the IC50 in the assay filed under Cavia porcellus [1] (Cavia porcellus, Ileum) was 1200 nM. Besides, the Relative potency in the assay filed under Cavia porcellus [2] was 0.62.

Turning to `CCN(CC)CCOC(=O)C(CO)c1ccccc1.Cl` (single isomer, unassigned; (-)), the IC50 in the assay listed under Cavia porcellus [1] came to 31 nM. Besides, the Relative potency in the assay filed under Cavia porcellus [2] worked out at 23.87; in the assay listed under Rattus norvegicus, 0.91. Moreover, in assay [3], the pA2 turned out to be 7.4.

With `CCN(CC)CCOC(=O)C(CO)c1ccccc1.Cl` (single isomer, unassigned; (+)), in the assay filed under Cavia porcellus [1], the IC50 was determined as 210 nM. Also, the Relative potency in the assay listed under Cavia porcellus [2] turned out to be 3.52.

For `CCN(CC)CCOC(=O)C(COS(=O)(=O)c1ccc(C)cc1)c1ccccc1.Cl` (single isomer, unassigned; (-)), the pA2 in assay [3] is 6.42. For the same compound, in the assay listed under Rattus norvegicus, the Relative potency is listed as 0.09.

Regarding `CCN(CC)CCOC(=O)C(C)(c1ccccc1)c1ccccc1.Cl`, the IC50 in the assay filed under Cavia porcellus [1] (Cavia porcellus, Ileum) is 53 nM. For the same compound, the Relative potency in the assay listed under Cavia porcellus [2] is on record as 14; in the assay listed under Rattus norvegicus, 9. In addition, in assay [3], the pA2 is recorded as 8.4.

For `CCN(CC)CCOC(=O)C(c1ccccc1)c1ccccc1.Cl` [ADIPHENINE HYDROCHLORIDE], in the assay filed under Cavia porcellus [1] (Cavia porcellus, Ileum), the IC50 came to 740 nM. Also, the Relative potency in the assay filed under Cavia porcellus [2] and in the assay listed under Rattus norvegicus was 1 each time. In assay [3], this compound came in with a pA2 of 7.45.

The compound `CCN(CC)CCOC(=O)C(COS(=O)(=O)c1ccc(C)cc1)c1ccccc1.Cl` (single isomer, unassigned; (+)) registered a pA2 in assay [3] of 6.67. This compound also came in with a Relative potency in the assay listed under Rattus norvegicus of 0.17.

`CCCCC(C(=O)OCCN(CC)CC)(c1ccccc1)c1ccccc1.Cl`: in the assay filed under Cavia porcellus [1] (Cavia porcellus, Ileum), the IC50 came out at 2600 nM. The same compound registered a Relative potency in the assay filed under Cavia porcellus [2] of 0.28.

In turn, `C=C(C(=O)OCCN(CC)CC)c1ccccc1.Cl` came in with a pA2 in assay [3] of 5.86. The Relative potency in the assay filed under Rattus norvegicus is 0.03.

As to `CCN(CC)CCOC(=O)C(CC)(c1ccccc1)c1ccccc1.Cl`, the IC50 in the assay filed under Cavia porcellus [1] (Cavia porcellus, Ileum) was 330 nM. Besides, the Relative potency in the assay filed under Cavia porcellus [2] was found to be 2.24; in the assay listed under Rattus norvegicus, 0.15. The pA2 in assay [3] is reported as 6.63.

Take `CCN(CC)CCO[C@@H]1CCCC[C@@H]1c1ccccc1.Cl` (relative stereo): the pA2 in assay [3] was 7.13. Besides, the Relative potency in the assay listed under Rattus norvegicus was 0.47.

As to `CCN(CC)CCOC(=O)C(CCCCO)c1ccccc1.Cl` (racemic), the IC50 in the assay listed under Cavia porcellus [1] came to 1100 nM. Moreover, the Relative potency in the assay listed under Cavia porcellus [2] was found to be 0.67.

As for `CCN(CC)CCOC(=O)C(c1ccccc1)(c1ccccc1)C(C)C.Cl`, the IC50 in the assay filed under Cavia porcellus [1] (Cavia porcellus, Ileum) worked out at 1300 nM. Further, the Relative potency in the assay listed under Cavia porcellus [2] was found to be 0.57.

In the case of `CCN(CC)CCOC(=O)C(CO)c1ccccc1.Cl` (racemic), the IC50 in the assay filed under Cavia porcellus [1] came to 70 nM. Besides, the results for the Relative potency in the assay filed under Cavia porcellus [2] and in the assay filed under Rattus norvegicus were 10.57 and 0.48, respectively. Also, the pA2 in assay [4] is on record as 7.13.

As for `CCN(CC)CCO[C@H]1CCCC[C@@H]1c1ccccc1.Cl` (relative stereo), in assay [3], the pA2 is given as 6.38. For the same compound, in the assay listed under Rattus norvegicus, the Relative potency came out at 0.09.

As to `CCCC(C(=O)OCCN(CC)CC)(c1ccccc1)c1ccccc1.Cl` [PROADIFEN HYDROCHLORIDE], the IC50 in the assay listed under Cavia porcellus [1] (Cavia porcellus, Ileum) is 1200 nM. This compound displayed a Relative potency in the assay listed under Cavia porcellus [2] of 0.62.
